Assay results: ChEMBL document CHEMBL1165950, “Design and synthesis of new potent anticancer pyrazoles with high FLT3 kinase inhibitory selectivity” (Bioorg Med Chem, 2010)

Legend:
Type in all cases: functional
HCT-15 = assay: Cytotoxicity against human HCT15 cells assessed as cell growth at 100 nM after 48 hrs by sulforhodamine B assay; conditions: HCT-15, 48 h, read-out: Activity
UACC-62 = assay: Cytotoxicity against human UACC62 cells assessed as cell growth at 100 nM after 48 hrs by sulforhodamine B assay; conditions: UACC-62, 48 h, read-out: Activity
MDA-MB-468 = assay: Cytotoxicity against human MDA-MB-468 cells assessed as cell growth at 0.001 uM after 48 hrs by sulforhodamine B assay; conditions: MDA-MB-468, 48 h, read-out: Activity
SN12C = assay: Cytotoxicity against human SN12C cells assessed as cell growth at 100 nM after 48 hrs by sulforhodamine B assay; conditions: read-out: Activity
MDA-MB-231 [1] = assay: Cytotoxicity against human MDA-MB-231 cells assessed as cell growth at 100 nM after 48 hrs by sulforhodamine B assay; conditions: MDA-MB-231, 48 h, read-out: Activity
MDA-MB-231 [2] = assay: Cytotoxicity against human MDA-MB-231 cells assessed as cell growth at 10 uM; conditions: read-out: Activity
Procedure, shortened: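 NCI-60 screen: cells grown in RPMI 1640 with 5% FBS and 2 mM L-glutamine, plated at 5000–40,000 cells/well according to doubling time, and preincubated 24 h at 37 °C, 5% CO2. The single 10 µM dose (DMSO stock) was added, then incubated 48 h. Cells were TCA-fixed and stained with 0.4% SRB, read at 515 nm, and growth % calculated against time-zero and control plates.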

HOP-62 [3] = assay: Cytotoxicity against human HOP62 cells assessed as cell growth at 0.001 uM after 48 hrs by sulforhodamine B assay; conditions: HOP-62, 48 h, read-out: Activity
NCI-H322M = assay: Cytotoxicity against human NCI-H322M cells assessed as cell growth at 0.01 uM after 48 hrs by sulforhodamine B assay; conditions: read-out: Activity
IGROV-1 = assay: Cytotoxicity against human IGROV1 cells assessed as cell growth at 0.01 uM after 48 hrs by sulforhodamine B assay; conditions: IGROV-1, 48 h, read-out: Activity
OVCAR-4 = assay: Cytotoxicity against human OVCAR4 cells assessed as cell growth at 0.01 uM after 48 hrs by sulforhodamine B assay; conditions: OVCAR-4, 48 h, read-out: Activity
UACC-257 = assay: Cytotoxicity against human UACC257 cells assessed as cell growth at 0.001 uM after 48 hrs by sulforhodamine B assay; conditions: UACC-257, 48 h, read-out: Activity
NCI/ADR-RES = assay: Cytotoxicity against human NCI/ADR-RES cells assessed as cell growth at 0.001 uM after 48 hrs by sulforhodamine B assay; conditions: read-out: Activity
ACHN [4] = assay: Cytotoxicity against human ACHN cells assessed as cell growth at 0.001 uM after 48 hrs by sulforhodamine B assay; conditions: read-out: Activity
Procedure, shortened: (§1)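 NCI-60 five-dose screen. Cells were grown in RPMI 1640 with 5% FBS and 2 mM L-glutamine, plated at 5000–40,000 cells/well and preincubated for 24 h. Time-zero plates were TCA-fixed. DMSO-solubilized drug was added at five concentrations (10-fold or ½-log serial dilutions) for 48 h at 37 °C, 5% CO2. Cells were TCA-fixed, stained with 0.4% SRB and read at 515 nm. Percent growth used time-zero, control and test absorbances.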

HOP-62 [5] = assay: Growth inhibition of human HOP62 cells after 48 hrs by sulforhodamine B assay; conditions: HOP-62, 48 h
Procedure, shortened: (§2)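 NCI 60-cell screen, five-dose mode. Cells grown in RPMI 1640 with 5% FBS and 2 mM L-glutamine and plated at 5000-40,000 cells/well according to doubling time. After 24 h preincubation, a Tz plate was TCA-fixed. Five concentrations (10-fold or 1/2 log dilutions) were applied for 48 h at 37 °C. SRB staining read at 515 nm. IC50 taken from [(Ti-Tz)/(C-Tz)]×100 = 50.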

NCI-H23 = assay: Growth inhibition of human NCI-H23 cells after 48 hrs by sulforhodamine B assay; conditions: NCI-H23, 48 h; for CC50: read-out: LC50 (the source's name); procedure, shortened: as §2
M14 = assay: Growth inhibition of human M14 cells after 48 hrs by sulforhodamine B assay; conditions: M14, 48 h; for CC50: read-out: LC50 (the source's name); procedure, shortened: as §2
SK-MEL-2 = assay: Growth inhibition of human SK-MEL-2 cells after 48 hrs by sulforhodamine B assay; conditions: SK-MEL-2, 48 h; for CC50: read-out: LC50 (the source's name); procedure, shortened: as §2
OVCAR-8 = assay: Growth inhibition of human OVCAR8 cells after 48 hrs by sulforhodamine B assay; conditions: OVCAR-8, 48 h; for CC50: read-out: LC50 (the source's name); procedure, shortened: as §2
A549 = assay: Cytotoxicity against human A549 cells assessed as cell growth at 100 nM after 48 hrs by sulforhodamine B assay; conditions: A549, 48 h, read-out: Activity; procedure, shortened: as §1
ACHN [6] = assay: Growth inhibition of human ACHN cells after 48 hrs by sulforhodamine B assay
Procedure, shortened: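 NCI five-dose SRB assay in RPMI 1640 with 5% FBS and 2 mM L-glutamine. Cells were preincubated 24 h, then exposed 48 h at 37 °C to five concentrations (10-fold or half-log serial dilutions from DMSO stocks). TCA fixation, SRB staining, and absorbance at 515 nm followed. IC50 was taken where [(Ti−Tz)/(C−Tz)]×100 = 50, with Tz as time-zero cell density.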

PC-3 = assay: Growth inhibition of human PC3 cells after 48 hrs by sulforhodamine B assay; conditions: PC-3, 48 h; procedure, shortened: as §2
DU-145 = assay: Cytotoxicity against human DU145 cells assessed as cell growth at 1 uM after 48 hrs by sulforhodamine B assay; conditions: DU-145, 48 h, read-out: Activity
HCT-116 = assay: Cytotoxicity against human HCT116 cells assessed as cell growth at 10 uM; conditions: read-out: Activity
Procedure, shortened: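 Single-dose NCI-60 screen at 10 µM. Cells were grown in RPMI 1640 with 5% FBS and 2 mM L-glutamine, then treated for 48 h at 37 °C. Protein was measured by SRB staining with absorbance at 515 nm. Percentage growth was recorded, and inhibition percentage was calculated as 100 minus growth percentage.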

COLO 205 = assay: Cytotoxicity against human COLO205 cells assessed as cell growth at 10 uM after 48 hrs by sulforhodamine B assay; conditions: COLO 205, 48 h, read-out: Activity
Malme-3M = assay: Cytotoxicity against human MALME-3M cells assessed as cell growth at 10 uM after 48 hrs by sulforhodamine B assay; conditions: read-out: Activity
MDA-MB-231 [7] = assay: Cytotoxicity against human MDA-MB-231 cells assessed as cell growth at 10 uM after 48 hrs by sulforhodamine B assay; conditions: MDA-MB-231, 48 h, read-out: Activity
[8] = Cytotoxicity against human Hs 578T cells assessed as cell growth at 10 uM after 48 hrs by sulforhodamine B assay; conditions: read-out: Activity

COc1cc(C)cc(-c2c(-c3ccnc(-c4ccc(C(C)=O)cc4)c3)cnn2CC#N)c1
growth at 0.1 µM (HCT-15): 87% | growth at 0.1 µM (UACC-62): 89% | growth at 0.001 µM (MDA-MB-468): 92% | growth at 0.1 µM (SN12C): 92% | growth at 0.1 µM (MDA-MB-231 [1]): 86% | growth at 10 µM (MDA-MB-231 [2]): 63.8% | growth at 0.001 µM (HOP-62 [3]): 94% | growth at 0.01 µM (NCI-H322M): 95% | growth at 0.01 µM (IGROV-1): 94% | growth at 0.01 µM (OVCAR-4): 101% | growth at 0.001 µM (UACC-257): 95% | growth at 0.001 µM (NCI/ADR-RES): 95% | growth at 0.001 µM (ACHN [4]): 100% | GI50 (HOP-62 [5]): 3.35 µM | LC50 (50% lethal concentration) (HOP-62 [5]): > 100 µM | TGI (HOP-62 [5]): > 100 µM | GI50 (NCI-H23): 3.9 µM | TGI (NCI-H23): > 100 µM | CC50 (NCI-H23): > 100 µM | GI50 (M14): 1.97 µM | CC50 (M14): > 100 µM | GI50 (SK-MEL-2): 5.88 µM | TGI (SK-MEL-2): > 100 µM | CC50 (SK-MEL-2): > 100 µM | GI50 (OVCAR-8): 2.86 µM | TGI (OVCAR-8): > 100 µM | CC50 (OVCAR-8): > 100 µM | growth at 0.1 µM (A549): 83% | GI50 (ACHN [6]): 3.76 µM | LC50 (concentration giving 50% net cell kill) (ACHN [6]): > 100 µM | TGI (ACHN [6]): > 100 µM | GI50 (PC-3): 3.59 µM | LC50 (concentration giving 50% net cell kill) (PC-3): > 100 µM | TGI (PC-3): > 100 µM | growth at 1 µM (DU-145): 16% | growth at 10 µM (HCT-116): 23.4% | growth at 10 µM (COLO 205): -67% | growth at 10 µM (Malme-3M): 43% | growth at 10 µM (MDA-MB-231 [7]): 26% | growth at 10 µM [8]: -27%

Cc1cc(O)cc(-c2nn(CC#N)cc2-c2ccnc(-c3ccc(Oc4ccccc4)cc3)c2)c1
growth at 0.1 µM (HCT-15): 91% | growth at 0.1 µM (UACC-62): 84% | growth at 0.001 µM (MDA-MB-468): 91% | growth at 0.1 µM (SN12C): 86% | growth at 0.1 µM (MDA-MB-231 [1]): 85% | growth at 10 µM (MDA-MB-231 [2]): 46.7% | growth at 0.001 µM (HOP-62 [3]): 93% | growth at 0.01 µM (NCI-H322M): 89% | growth at 0.01 µM (IGROV-1): 83% | growth at 0.01 µM (OVCAR-4): 112% | growth at 0.001 µM (UACC-257): 95% | growth at 0.001 µM (NCI/ADR-RES): 105% | growth at 0.001 µM (ACHN [4]): 98% | GI50 (HOP-62 [5]): 1.17 µM | LC50 (50% lethal concentration) (HOP-62 [5]): 52.3 µM | TGI (HOP-62 [5]): 24.7 µM | GI50 (NCI-H23): 1.94 µM | TGI (NCI-H23): 3.97 µM | CC50 (NCI-H23): 8.13 µM | GI50 (M14): 1.7 µM | TGI (M14): 3.12 µM | CC50 (M14): 5.73 µM | GI50 (SK-MEL-2): 3.44 µM | TGI (SK-MEL-2): 11.7 µM | CC50 (SK-MEL-2): 44.2 µM | GI50 (OVCAR-8): 2.08 µM | TGI (OVCAR-8): 5.54 µM | CC50 (OVCAR-8): 21.9 µM | growth at 0.1 µM (A549): 87% | GI50 (ACHN [6]): 2.84 µM | LC50 (concentration giving 50% net cell kill) (ACHN [6]): 33.8 µM | TGI (ACHN [6]): 9.14 µM | GI50 (PC-3): 2.15 µM | LC50 (concentration giving 50% net cell kill) (PC-3): 62 µM | TGI (PC-3): 7.37 µM | growth at 1 µM (DU-145): -14% | growth at 10 µM (HCT-116): 25.7% | growth at 10 µM (COLO 205): -96% | growth at 10 µM (Malme-3M): -72% | growth at 10 µM (MDA-MB-231 [7]): -62% | growth at 10 µM [8]: -49%
